Key:
Nucleic Acid [1] = test: Binding site preference is determined as the ratio of AT to GC
HT-29 = test: Cytotoxicity is determined as the concentration required to inhibit the growth of human colon adenocarcinoma (HT-29) cell line; assay type: functional, cell-based
Nucleic Acid [2] = test: Binding site preference is determined as the ratio of Poly (dA-dT)2 to Poly (dG-dC)2; assay type: nucleic-acid assay
Procedure, shortened: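 Ethidium displacement fluorometry at pH 7.0 (10 mM Na2HPO4, 10 mM NaH2PO4, 1 mM EDTA) with 1.26 μM ethidium bromide and 1 μM [poly(dA-dT)]2 or [poly(dG-dC)]2, 20 °C. Ex 546 nm, em 595 nm, drug added serially from a DMSO stock. Preference taken from the [AT]/[GC] ratio of C50 values, counted significant only below 0.7 or above 1.3.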

[3] = Cytotoxicity against human HCT116 cancer cell line was determined after 1 hr; assay type: cell-based; conditions: HCT-116, 1 h
Procedure, shortened: (§1)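 MTT colorimetric assay. Cells seeded by growth characteristics and preincubated 24 h, then exposed to drug for 1 h or 144 h at 37 °C, 5% CO2. H460M, MKN45 and PC-3 were grown in RPMI 1640 with 10% FCS. HCT116 was grown in D-MEM with 10% FBS and 2 mM glutamine.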

[4] = Cytotoxicity against human H460M cancer cell line was determined after 1 hr; assay type: cell-based; conditions: Cancer cell lines
Procedure, shortened: as §1

HCT-116 = test: Cytotoxicity against human HCT116 cancer cell line was determined after 144 hr; assay type: functional, cell-based; conditions: HCT-116, 144 h
Procedure, shortened: as §1

LoVo = test: Cytotoxicity against human LoVo cancer cell line was determined after 144 hr; assay type: functional, cell-based
Procedure, shortened: (§2)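 MTT assay on doxorubicin-sensitive LoVo and resistant LoVo/Dx cells, 24 h preincubation, then 1 h or 144 h drug exposure at 37 °C, 5% CO2. IC50 in nM. Resistance index is IC50 on LoVo/Dx divided by IC50 on LoVo.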

PC-3 = test: Cytotoxicity against human PC3 cancer cell line was determined after 144 hr; assay type: functional, cell-based; conditions: PC-3, 144 h
Procedure, shortened: as §1

[5] = Cytotoxicity against human LoVo cancer cell line was determined after 1 hr; assay type: cell-based
Procedure, shortened: as §2

[6] = Cytotoxicity against human MKN45 cancer cell line was determined after 1 hr; assay type: cell-based; conditions: Cancer cell lines
Procedure, shortened: as §1

[7] = Cytotoxicity against human PC3 cancer cell line was determined after 1 hr; assay type: cell-based; conditions: Cancer cell lines
Procedure, shortened: as §1

[8] = Cytotoxicity against human H460M cancer cell line was determined after 144 hr; assay type: functional, cell-based; conditions: Cancer cell lines
Procedure, shortened: as §1

MKN-45 = test: Cytotoxicity against human MKN45 cancer cell line was determined after 144 hr; assay type: functional, cell-based; conditions: MKN-45, 144 h
Procedure, shortened: as §1

SMILES | IC50 (HT-29) | Binding site preference (Nucleic Acid [2]) | further results
COc1ccc2c(c1)c(=O)c1c(NCCN(C)C)ccc3c(=O)n(CCN(C)C)c(=O)n2c31 | – | – | Binding site preference (Nucleic Acid [1]): 0.22
CN(C)CCN1Nc2c3ccccc3nc3c(C(=O)NCCN(C)CCNC(=O)c4ccc5c6c(c7ccccc7nc46)NN5CCN(C)C)ccc1c23 | 360 nM | 4.3 | –
CN(C)CCNc1ccc2c(=O)n(CCN(C)C)c(=O)n3c4ccc(O)cc4c(=O)c1c23 | – | – | Binding site preference (Nucleic Acid [1]): 0.25
CN(C)CCn1c(=O)c2ccc(NCCN(C)CCNc3ccc4c(=O)n(CCN(C)C)c(=O)n5c6ccc(O)cc6c(=O)c3c45)c3c(=O)c4cc(O)ccc4n(c1=O)c23 | 390 nM | 9.1 | –
COc1ccc2c(c1)-c1nn(CCN(C)C)c3ccc(C(=O)NCCN(C)CCNC(=O)c4ccc5c6c(c7cc(OC)ccc7nc46)NN5CCN(C)C)c(c13)N2 | 150 nM | 2.8 | –
COc1cc2c(=O)c3c(NCCCN(C)CCCNc4ccc5c(=O)n(CCN(C)C)c(=O)n6c7cc(OC)c(OC)cc7c(=O)c4c56)ccc4c(=O)n(CCN(C)C)c(=O)n(c2cc1OC)c43 | 250 nM | 4.6 | –
COc1ccc2c(c1)c(=O)c1c(NCCN(C)CCNc3ccc4c(=O)n(CCN(C)C)c(=O)n5c6ccc(OC)cc6c(=O)c3c45)ccc3c(=O)n(CCN(C)C)c(=O)n2c31 | 720 nM | – | –
COc1cc2c(=O)c3c(NCCN(C)C)ccc4c(=O)n(CCN(C)C)c(=O)n(c2cc1OC)c43 | – | – | Binding site preference (Nucleic Acid [1]): 0.12
CN(C)CCNc1ccc2c(=O)n(CCN(C)C)c(=O)n3c4ccccc4c(=O)c1c23 | – | – | Binding site preference (Nucleic Acid [1]): 0.57
CN(C)CCNC(=O)c1ccc(NCCCN(C)CCCNc2ccc(C(=O)NCCN(C)C)c3nc4ccc([N+](=O)[O-])cc4c(O)c23)c2c(O)c3cc([N+](=O)[O-])ccc3nc12 | < 0.1 nM | – | –
CN(C)CCN1Nc2c3cc(O)ccc3nc3c(C(=O)NCCCN(C)CCCNC(=O)c4ccc5c6c(c7cc(O)ccc7nc46)NN5CCN(C)C)ccc1c23 | 780 nM | 1.3 | –
CN(C)CCNc1ccc(C(=O)NCCCN(C)CCCNC(=O)c2ccc(NCCN(C)C)c3c(O)c4cc(O)ccc4nc23)c2nc3ccc(O)cc3c(O)c12 | 800 nM | 1.6 | –
CN(C)CCn1c(=O)c2ccc(NCCCNc3ccc4c(=O)n(CCN(C)C)c(=O)n5c6ccccc6c(=O)c3c45)c3c(=O)c4ccccc4n(c1=O)c23 | 390 nM | 8.9 | –
COc1ccc2nc3c(C(=O)NCCN(C)C)ccc(NCCCN(C)CCCNc4ccc(C(=O)NCCN(C)C)c5nc6ccc(OC)cc6c(O)c45)c3c(O)c2c1 | 39 nM | 1.9 | –
COc1ccc2c(c1)-c1nn(CCN(C)C)c3ccc(C(=O)NCCN(C)C)c(c13)N2 | – | 1.6 | –
CN(C)CCNc1ccc(C(=O)NCCCN(C)CCCNC(=O)c2ccc(NCCN(C)C)c3c(=O)c4ccccc4[nH]c23)c2[nH]c3ccccc3c(=O)c12 | 57 nM | 10 | –
COc1ccc2nc3c(C(=O)NCCCN(C)CCCNC(=O)c4ccc(NCCN(C)C)c5c(O)c6cc(OC)ccc6nc45)ccc(NCCN(C)C)c3c(O)c2c1 | 2 nM | 2.5 | –
O=C1c2c(O)ccc(O)c2C(=O)c2c(NCCNCCO)ccc(NCCNCCO)c21 [MITOXANTRONE] | – | – | IC50 [3]: 110 nM; IC50 [4]: 0.85 nM; IC50 (HCT-116): 5.8 nM; IC50 (LoVo): 3.3 nM; IC50 (PC-3): 7 nM; IC50 [5]: 12 nM; IC50 [6]: 6.8 nM; IC50 [7]: 75 nM; IC50 [8]: 0.75 nM; IC50 (MKN-45): 12 nM
CN(C)CCNC(=O)c1ccc(NCCCN(C)CCCNc2ccc(C(=O)NCCN(C)C)c3nc4ccccc4c(O)c23)c2c(O)c3ccccc3nc12 | 0.43 nM | – | –
CN(C)CCn1c(=O)c2ccc(NCCN(C)CCNc3ccc4c(=O)n(CCN(C)C)c(=O)n5c6ccccc6c(=O)c3c45)c3c(=O)c4ccccc4n(c1=O)c23 | 110 nM | 4.3 | –
CN(C)CCn1c(=O)c2ccc(NCCCCCCCCNc3ccc4c(=O)n(CCN(C)C)c(=O)n5c6ccccc6c(=O)c3c45)c3c(=O)c4ccccc4n(c1=O)c23 | 360 nM | 41 | –
CN(C)CCNC(=O)c1ccc(NCCCN(C)CCCNc2ccc(C(=O)NCCN(C)C)c3nc4ccc(O)cc4c(O)c23)c2c(O)c3cc(O)ccc3nc12 | 6900 nM | 1.8 | –
CN(C)CCn1c(=O)c2ccc(NCCN(C)CCN(C)CCNc3ccc4c(=O)n(CCN(C)C)c(=O)n5c6ccccc6c(=O)c3c45)c3c(=O)c4ccccc4n(c1=O)c23 | 390 nM | 84 | –
CN(C)CCn1c(=O)c2ccc(NCCCCCCNc3ccc4c(=O)n(CCN(C)C)c(=O)n5c6ccccc6c(=O)c3c45)c3c(=O)c4ccccc4n(c1=O)c23 | 43 nM | 30 | –
CN(C)CCNC(=O)c1ccc2c3c(c4cc(O)ccc4nc13)NN2CCN(C)C | – | 5.1 | –
CN(C)CCN1Nc2c3cc(O)ccc3nc3c(C(=O)NCCN(C)CCNC(=O)c4ccc5c6c(c7cc(O)ccc7nc46)NN5CCN(C)C)ccc1c23 | > 10000 nM | 2.8 | –
CN(C)CCn1c(=O)c2ccc(NCCCCCCCCCCCCNc3ccc4c(=O)n(CCN(C)C)c(=O)n5c6ccccc6c(=O)c3c45)c3c(=O)c4ccccc4n(c1=O)c23 | 3500 nM | 12 | –
CN(C)CCNC(=O)c1ccc2c3c(c4ccccc4nc13)NN2CCN(C)C | – | 3.4 | –
CN(C)CCNc1ccc2c(=O)n(CCN(C)C)c(=O)n3c4ccc([N+](=O)[O-])cc4c(=O)c1c23 | – | – | Binding site preference (Nucleic Acid [1]): 0.12

From ChEMBL document CHEMBL1138784, “Rational design, synthesis, and biological evaluation of bis(pyrimido[5,6,1-de]acridines) and bis(pyrazolo[3,4,5-kl]acridine-5-carboxamides) as new anticancer agents” (J Med Chem, 2004)
